Where “and” joins values, the source holds several entries; their conditions need not be identical. Equal entries are not always repeated.
What was measured:
[1] = species on record: Rattus norvegicus; test: Percent injected dose per gram blood at 6 hr; type: functional
Procedure, shortened: (§1)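 Dual-label study in immature 25-day female Sprague-Dawley rats (ca. 50 g). Each received 2 μCi [77Br]bromo tracer (≤1.25 pmol/dose) and 2 μCi 16α-[125I]iodoestradiol (2 pmol/dose) by tail or jugular vein, in ethanol diluted with saline/rat serum 1:1. Rats were killed at 3 or 6 h; blood and 11 tissues were weighed and counted. Five rats per time point; mean ± SD.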

[2] = Uptake ratio was measured with 16-alpha-[125I]-iodo-17-beta-estradiol in immature rats at 6 hr; type: functional
Procedure, shortened: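 Immature (25 day, ca. 50 g) female Sprague-Dawley rats received iv (jugular or tail vein) 2 μCi each of the 77Br ligand (≤1.25 pmol/dose) and 16α-[125I]iodoestradiol (2 pmol/dose), in ethanol plus 0.9% NaCl/rat serum 1:1. Rats were killed at 3 or 6 h, five per time point. Blood and tissues were weighed and counted. The 77Br/125I ratio was calculated per rat and averaged. Nontarget was the mean of esophagus, spleen, lung and muscle.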

[3] = species on record: Rattus norvegicus; test: Percent injected dose per gram lung at 1 hr; type: functional
Procedure, shortened: (§2)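 Immature (25 day) female Sprague-Dawley rats (ca. 50 g) were dosed iv (jugular or tail vein) in ethanol plus 0.9% NaCl/rat serum (1:1). Doses were 2 μCi of [125I]iodonorhexestrol (≤15 pmol/dose), or 2 μCi each of [77Br]bromonorhexestrol (≤1.25 pmol/dose) and 16α-[125I]iodoestradiol (2 pmol/dose). Rats were killed at 1, 3 or 6 h; blood and tissues were weighed and γ-counted. Thyroid weight assumed 0.005 g/100 g body weight. Mean ± SD.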

[4] = species on record: Rattus norvegicus; test: Percent injected dose per gram thyroid at 6 hr; type: functional, Thyroid gland; procedure, shortened: as §2
[5] = Esophagus/blood distribution ratio was determined in immature female rats at 1 hr; type: functional
Procedure, shortened: (§3)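 Immature (25-day, ca. 50 g) Sprague-Dawley female rats received an iv injection (jugular or tail vein) of HPLC-purified tracer in ethanol plus 0.9% NaCl/rat serum 1:1. Doses were 2 μCi [125I]iodo tracer (≤15 pmol), or 2 μCi [77Br]bromo tracer (≤1.25 pmol) with 2 μCi 16α-[125I]iodoestradiol. Animals were killed at 1 h; blood and tissues were weighed and γ-counted. Blocking: coinjected unlabeled estradiol, 9 μg (iodo) or 18 μg (bromo). Mean ± SD.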

[6] = species on record: Rattus norvegicus; test: Percent injected dose per gram esophagus at 1 hr with unlabeled estradiol; type: functional; procedure, shortened: as §3
[7] = species on record: Rattus norvegicus; test: Percent injected dose per gram thyroid at 1 hr with unlabeled estradiol; type: functional, Thyroid gland
Procedure, shortened: (§4)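 Same iv biodistribution in immature female rats, killed at 1 h, with unlabeled estradiol coinjected to block receptor uptake: 9 μg with [125I]iodonorhexestrol (3 rats), 18 μg with the [77Br]bromonorhexestrol/16α-[125I]iodoestradiol pair (5 rats). Tissue and blood radioactivity were counted as % injected dose/g and tissue-to-blood ratio.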

[8] = species on record: Rattus norvegicus; test: Percent injected dose per gram Muscle at 1 hr with unlabeled estradiol; type: functional; procedure, shortened: as §3
[9] = Thyroid/blood distribution ratio was determined in immature female rats at 1 hr; type: functional; procedure, shortened: as §2
[10] = species on record: Rattus norvegicus; test: Percent injected dose per gram kidney at 6 hr; type: functional; procedure, shortened: as §1
[11] = species on record: Rattus norvegicus; test: Percent injected dose per gram Muscle at 1 hr; type: functional; procedure, shortened: as §3
[12] = Tissue/blood distribution ratio was measured in immature female rats at 3h; type: functional; procedure, shortened: as §2
[13] = species on record: Rattus norvegicus; test: Percent injected dose per gram Uterus at 3h; type: functional; procedure, shortened: as §1
[14] = Esophagus/blood distribution ratio was determined in immature female rats at 3h; type: functional; procedure, shortened: as §1
[15] = Liver/blood distribution ratio was determined in immature female rats at 1 hr; type: functional; procedure, shortened: as §3
[16] = species on record: Rattus norvegicus; test: Percent injected dose per gram esophagus at 3h; type: functional; procedure, shortened: as §1
[17] = Kidney/blood distribution ratio was determined in immature female rats at 6 hr; type: functional; procedure, shortened: as §1
[18] = species on record: Rattus norvegicus; test: Percent injected dose per gram thyroid at 1 hr; type: functional, Thyroid gland; procedure, shortened: as §2
[19] = Esophagus/blood distribution ratio was determined in immature female rats at 6 hr; type: functional; procedure, shortened: as §1
[20] = Kidney/blood distribution ratio was determined in immature female rats at 1 hr; type: functional; procedure, shortened: as §3
[21] = species on record: Rattus norvegicus; test: Percent injected dose per gram thyroid at 3h; type: functional, Thyroid gland; procedure, shortened: as §2
[22] = Spleen/blood distribution ratio was determined immature female rats at 3h; type: functional; procedure, shortened: as §2
[23] = Muscle/blood distribution ratio was determined in immature female rats at 6 hr; type: functional; procedure, shortened: as §1
[24] = Liver/blood distribution ratio was determined in immature female rats at 3h; type: functional; procedure, shortened: as §1
[25] = species on record: Rattus norvegicus; test: Percent injected dose per gram Ovaries at 6 hr; type: functional; procedure, shortened: as §1
[26] = species on record: Rattus norvegicus; test: Percent injected dose per gram lung at 3h; type: functional; procedure, shortened: as §2
[27] = Tissue/blood distribution ratio was measured in immature female rats at 1 hr; type: functional; procedure, shortened: as §2
[28] = species on record: Rattus norvegicus; test: Percent injected dose per gram Uterus at 1 hr; type: functional; procedure, shortened: as §3
[29] = species on record: Rattus norvegicus; test: Percent injected dose per gram spleen at 1 hr; type: functional; procedure, shortened: as §2
[30] = Lung/blood distribution ratio was determined in immature female rats at 1 hr with unlabeled estradiol; type: functional; procedure, shortened: as §3
[31] = Lung/blood distribution ratio was determined in immature female rats at 1 hr; type: functional; procedure, shortened: as §3
[32] = species on record: Rattus norvegicus; test: Percent injected dose per gram lung at 1 hr with unlabeled estradiol; type: functional; procedure, shortened: as §4
[33] = species on record: Rattus norvegicus; test: Percent injected dose per gram Uterus at 6 hr; type: functional; procedure, shortened: as §1
[34] = species on record: Rattus norvegicus; test: Percent injected dose per gram kidney at 1 hr with unlabeled estradiol; type: functional; procedure, shortened: as §3
[35] = Tissue/blood distribution ratio was measured in immature female rats at 1h, unlabeled estradiol (18 microg) coinjected; type: functional
Procedure, shortened: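 Immature female rats given iv [77Br]bromonorhexestrol with 16α-[125I]iodoestradiol (2 μCi each) plus 18 μg unlabeled estradiol coinjected; killed at 1 h. Tissue and blood were weighed and counted, and tissue-to-blood radioactivity ratios were computed; 5 animals, mean ± SD.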

[36] = Ovary/blood distribution ratio was determined in immature female rats at 3h; type: functional; procedure, shortened: as §1
[37] = species on record: Rattus norvegicus; test: Percent injected dose per gram kidney at 1 hr; type: functional; procedure, shortened: as §3
[38] = species on record: Rattus norvegicus; test: Percent injected dose per gram Muscle at 6 hr; type: functional; procedure, shortened: as §1
[39] = Spleen/blood distribution ratio was determined in immature female rats at 1 hr with unlabeled estradiol; type: functional
[40] = species on record: Rattus norvegicus; test: Percent injected dose per gram Uterus at 1 hr with unlabeled estradiol.; type: functional; procedure, shortened: as §3
[41] = species on record: Rattus norvegicus; test: Percent injected dose per gram esophagus at 1 hr; type: functional; procedure, shortened: as §3
[42] = species on record: Rattus norvegicus; test: Percent injected dose per gram blood at 1 hr; type: functional; procedure, shortened: as §3
[43] = species on record: Rattus norvegicus; test: Percent injected dose per gram esophagus at 6 hr; type: functional; procedure, shortened: as §1
[44] = species on record: Rattus norvegicus; test: Percent injected dose per gram spleen at 1 hr with unlabeled estradiol; type: functional; procedure, shortened: as §4
[45] = Kidney/blood distribution ratio was determined in immature female rats at 1 hr with unlabeled estradiol; type: functional; procedure, shortened: as §3
[46] = Uterus/blood distribution ratio was measured in immature female rats at 1 hr; type: functional; procedure, shortened: as §2
[47] = species on record: Rattus norvegicus; test: Percent injected dose per gram kidney at 3h; type: functional; procedure, shortened: as §1
[48] = Uterus/blood distribution ratio was measured in immature female rats at 3h; type: functional; procedure, shortened: as §2
[49] = species on record: Rattus norvegicus; test: Percent injected dose per gram liver at 1 hr; type: functional; procedure, shortened: as §2
[50] = species on record: Rattus norvegicus; test: Percent injected dose per gram Ovaries at 1 hr; type: functional; procedure, shortened: as §3
[51] = species on record: Rattus norvegicus; test: Percent injected dose per gram blood at 1 hr with unlabeled estradiol; type: functional; procedure, shortened: as §3
[52] = Spleen/blood distribution ratio was determined immature female rats at 1 hr; type: functional; procedure, shortened: as §2
[53] = Muscle/blood distribution ratio was determined immature female rats at 1 hr with unlabeled estradiol; type: functional; procedure, shortened: as §3
[54] = species on record: Rattus norvegicus; test: Percent injected dose per gram spleen at 6 hr; type: functional; procedure, shortened: as §2
[55] = Lung/blood distribution ratio was determined in immature female rats at 6 hr; type: functional; procedure, shortened: as §1
[56] = species on record: Rattus norvegicus; test: Percent injected dose per gram Ovaries at 3h; type: functional; procedure, shortened: as §1

CC[C@H](c1ccc(O)cc1)[C@@H](CBr)c1ccc(O)cc1
Injected dose [1]: 1.36%
Ratio [2]: 0.58 and 0.33%
Injected dose [3]: 0.42%
Injected dose [4]: 0.18%
Ratio [5]: 0.54
Injected dose [6]: 0.56%
Injected dose [7]: 0.25%
Injected dose [8]: 0.3%
Ratio [9]: 0.32
Injected dose [10]: 0.9%
Injected dose [11]: 0.29%
Ratio [12]: 1
Injected dose [13]: 3.59%
Ratio [14]: 0.49
Ratio [15]: 1.69
Injected dose [16]: 0.61%
Ratio [17]: 0.89
Injected dose [18]: 0.26%
Ratio [19]: 0.5
Ratio [20]: 1.29
Injected dose (g) [21]: 0.09%
Ratio [22]: 0.48
Ratio [23]: 0.26
Ratio [24]: 0.84
Injected dose [25]: 1.93%
Injected dose [26]: 0.95%
Ratio [27]: 1
Injected dose [28]: 3.16%
Injected dose [29]: 0.38%
Ratio [30]: 0.82
Ratio [31]: 0.6
Injected dose [32]: 0.8%
Injected dose [33]: 3.19%
Injected dose [34]: 0.7%
Ratio [35]: 1
Ratio [36]: 1.23
Injected dose [37]: 0.94%
Injected dose [38]: 0.35%
Ratio [39]: 0.51
Injected dose [40]: 0.95%
Injected dose [41]: 0.38%
Injected dose [42]: 0.75%
Injected dose [43]: 0.68%
Injected dose [44]: 0.34%
Ratio [45]: 0.84
Ratio [46]: 4.49
Injected dose [47]: 0.84%
Ratio [48]: 2.86
Injected dose [49]: 1.28%
Injected dose [50]: 1.38%
Injected dose [51]: 0.98%
Ratio [52]: 0.52
Ratio [53]: 0.31
Injected dose [54]: 0.69%
Ratio [55]: 0.76
Injected dose [56]: 1.28%

— ChEMBL document CHEMBL1121966, “(2R*,3S*)-1-[125I]Iodo-2,3-bis(4-hydroxyphenyl)pentane ([125I]iodonorhexestrol) and (2R*,3S*)-1-[77Br]Bromo-2,3-bis(4-hydroxyphenyl)pentane ([77Br]bromonorhexestrol), two gamma-emitting estrogens that show receptor-mediated uptake by target tissues in vivo” (1982)
